pIC50: −log10 of the molar value.
What was measured:
[1] = system: P388; experiment: In vivo for the optimal dose for activity against P388 leukemia per injection; assay type: functional, Mus musculus
How it was run: (§1)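 P388 leukemia in mice, drug given ip on days 1-5 (Q01D×5, IP/IP, NCI testing protocol). Optimum response taken over doses, expressed as mg/kg per injection. Read-outs are %T/C survival and net log cell kill (Schabel method). Cured mice are included in the %T/C and net kill calculations.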

[2] = system: L1210; experiment: In vitro for its inhibitory activity against murine L1210 leukemia; assay type: functional, cell-based; settings: Mus musculus
[3] = system: P388 leukemia (mouse); experiment: Net log value for P388 leukemia cell kill in mice was determined
[4] = system: Mus musculus; experiment: The compound was evaluated in vivo for the optimal dose for activity against murine B-16 melanoma; assay type: functional
How it was run: (§2)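 Murine B-16 melanoma in vivo. Optimal dose given as mg/kg per injection. Response is % T/C survival, with day-60 survivors reported as number per group (of 10 or 6).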

[5] = system: P388; experiment: Percentage T/C survival (treated vs control) against P388 leukemia (day 30 surv); assay type: functional, Mus musculus; how it was run: as §1
[6] = organism: Mus musculus; experiment: % T/C survival against murine B-16 melanoma (day 60 surv); assay type: functional; how it was run: as §2
[7] = system: L1210; experiment: In vitro for its inhibitory activity against murine L1210 leukemia; Inactive; assay type: functional, cell-based, Mus musculus
[8] = system: Mus musculus; experiment: The compound was evaluated in vivo for the optimal dose for activity against of B-16 leukemia per injection; assay type: functional; settings: in the assay text read “B-16 melanoma” for “B-16 leukemia”; how it was run: as §2

| Compound | Dose [1] | pIC50 [2] | Net log cell kill [3] | Dose [4] | T/C [5] | T/C [6] | IC50 [7] | Dose [8] |
| --- | --- | --- | --- | --- | --- | --- | --- | --- |
| CCN(CC)CCNc1ccc2c3c(nn2CCNCCO)-c2ccccc2Sc13.Cl.O | 25 mg/kg | 6.62 | 0.5 |  |  |  |  |  |
| CCN(CC)CCn1nc2c3c(c(N)ccc31)Sc1cccc(O)c1-2 |  | 7.21 |  |  |  |  |  |  |
| Cl.Nc1ccc2c3c(nn2CCNCCO)-c2ccccc2Sc13.O | 25 mg/kg |  | 4.3 | 25 mg/kg | 188% | 259% |  |  |
| Br.Nc1ccc2c3c(nn2CCNCCO)-c2cc(O)ccc2Sc13 | 3.1 mg/kg | 7.64 | 4.2 |  | 192% |  |  |  |
| COc1cccc2c1C(=O)c1c(O)c3c(c(O)c1C2=O)C[C@@](O)(C(=O)CO)C[C@@H]3O[C@H]1C[C@H](N)[C@H](O)[C@H](C)O1 [DOXORUBICIN] | 2 mg/kg |  |  | 1 mg/kg | 232% | 434% |  |  |
| CCN(CC)CCn1nc2c3c(c(N)ccc31)Sc1ccc(O)cc1-2.Cl.O | 6.3 mg/kg | 7.96 | > 6.7 | 1.8 mg/kg |  | 264% |  |  |
| CN(C)CCn1nc2c3c(c(N)ccc31)Sc1ccccc1-2.Cl.O | 12.5 mg/kg | 7.20 | 1.8 |  | 165% |  |  |  |
| CCN(CC)CCn1nc2c3c(c(NCCN4CCOC4=O)ccc31)Sc1ccc(O)cc1-2.Cl.O | 12.5 mg/kg | 8.37 |  |  |  |  |  |  |
| CCN(CC)CCn1nc2c3c(c(Cl)ccc31)S(=O)(=O)c1ccccc1-2 |  | 5.66 |  |  |  |  |  |  |
| Br.CCN(CC)CCn1nc2c3c(c(NCCN)ccc31)Sc1cccc(O)c1-2 | 12.5 mg/kg | 7.32 | 2.8 |  | 177% |  |  |  |
| CCN(CC)CCNc1ccc2c3c(nn2CCN(CC)CC)-c2ccccc2Sc13.Cl | 25 mg/kg | 7.30 | 1.6 |  |  |  |  |  |
| CCN(CC)CCn1nc2c3c(c(Cl)ccc31)[S+]([O-])c1ccccc1-2 (configuration not stated) |  |  |  |  |  |  | Not Active |  |
| CCN(CC)CCn1nc2c3c(c(NCCNCCO)ccc31)Sc1ccccc1-2.Cl.O | 12.5 mg/kg | 7.55 | > 6.8 | 12 mg/kg | 280% | 273% |  |  |
| CCN(CC)CCn1nc2c3c(c(N)ccc31)Sc1cccc(OC)c1-2 |  | 5.70 |  |  |  |  |  |  |
| CCN(CC)CCn1nc2c3c(c(NCCN)ccc31)Sc1ccc(O)cc1-2.Cl.O | 0.8 mg/kg | 8.59 |  |  | 186% |  |  |  |
| CCN(CC)CCn1nc2c3c(c(N)ccc31)Sc1ccc(OC)cc1-2.Cl | 50 mg/kg | 5.82 | 1.4 |  |  |  |  |  |
| CCN(CC)CCn1nc2c3c(c(N)ccc31)Sc1c(OC)cccc1-2.Cl | 25 mg/kg |  | -1.5 |  | 109% |  | Not Active |  |
| Br.CCN(CC)CCn1nc2c3c(c(NCCN)ccc31)Sc1ccccc1-2 | 12.5 mg/kg | 7.52 | > 6.6 |  |  | 159% |  | 6.3 mg/kg |
| CN(C)CCCn1nc2c3c(c(NCCN)ccc31)Sc1ccccc1-2.Cl.O | 12.5 mg/kg | 7.57 | > 6.7 |  |  |  |  |  |
| CN(C)CCn1nc2c3c(c(NCCN)ccc31)Sc1ccccc1-2.Cl.O | 12.5 mg/kg | 7.82 | > 6.7 |  | 270% |  |  |  |
| CCN(CC)CCn1nc2c3c(c(NCCN)ccc31)Sc1ccc(OC)cc1-2.Cl.O | 12.5 mg/kg | 6.68 | 3.9 |  |  |  |  |  |
| CCN(CC)CCn1nc2c3c(c(NCCN)ccc31)Sc1cc(OC)ccc1-2.Cl.O | 25 mg/kg |  | -0.4 |  | 133% |  | Not Active |  |
| Br.CCN(CC)CCn1nc2c3c(c(NCCNCCO)ccc31)Sc1c(O)ccc(O)c1-2 | 50 mg/kg |  | 0.1 |  |  |  | Not Active |  |
| CCN(CC)CCn1nc2c3c(c(NCCN4C(=O)c5ccccc5C4=O)ccc31)Sc1c(OC)cccc1-2 | 12.5 mg/kg |  | -1.5 |  | 107% |  | Not Active |  |
| CCN(CC)CCn1nc2c3c(c(NCCNCCO)ccc31)Sc1ccc(O)cc1-2.Cl.O | 1.5 mg/kg | 8.32 | 4.5 | 1.5 mg/kg | 200% | 183% |  |  |
| CCN(CC)CCn1nc2c3c(c(NC(=O)CNC(=O)OC(C)(C)C)ccc31)Sc1cc(OC)ccc1-2 |  |  |  |  |  |  | Not Active |  |
